Measurements published in ChEMBL document CHEMBL2029267, “Rapid assembly of a library of lipophilic iminosugars via the thiol-ene reaction yields promising pharmacological chaperones for the treatment of Gaucher disease” (J Med Chem, 2012).
Substitutions are numbered along the chain they refer to. pKi: −log10 of the molar value. The source made the active and inactive calls. The rule behind the calls is not given here.

Tests used:
[1] = molecular target: T1, Lysosomal acid glucosylceramidase (Homo sapiens, UniProt P04062); assay: Competitive inhibition of wild type human glucocerebrosidase using 4-methylumbelliferyl beta-D-glucopyranoside as substrate after 15 mins by Dixon and Line-Weaver Burk plot analysis […]
T1 sequence (P04062 whole entry): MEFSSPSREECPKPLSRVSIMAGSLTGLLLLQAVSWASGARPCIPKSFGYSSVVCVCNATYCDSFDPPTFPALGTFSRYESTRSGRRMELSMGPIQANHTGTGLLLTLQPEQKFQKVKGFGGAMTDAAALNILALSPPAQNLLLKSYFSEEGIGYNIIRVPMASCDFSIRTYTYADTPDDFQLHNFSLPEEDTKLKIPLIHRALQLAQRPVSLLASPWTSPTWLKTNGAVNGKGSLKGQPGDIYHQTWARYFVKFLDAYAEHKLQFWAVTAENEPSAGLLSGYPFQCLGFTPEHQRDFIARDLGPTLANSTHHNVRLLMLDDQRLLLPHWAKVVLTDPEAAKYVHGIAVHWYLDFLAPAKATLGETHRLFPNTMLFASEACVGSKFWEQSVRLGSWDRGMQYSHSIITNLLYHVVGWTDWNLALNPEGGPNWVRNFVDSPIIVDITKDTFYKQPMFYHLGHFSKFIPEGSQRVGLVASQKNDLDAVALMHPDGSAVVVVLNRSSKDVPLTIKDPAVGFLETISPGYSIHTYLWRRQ

[2] = molecular target: T2, Lysosomal acid glucosylceramidase (Homo sapiens) (UniProt P04062); assay: Thermal denaturation of human glucocerebrosidase by differential scanning fluorimetry assessed as change in melting temperature at 100 uM and pH 7
T2 sequence (whole entry): T1 sequence (P04062 whole entry)

[3] = tested on: T3, Lysosomal acid glucosylceramidase (Homo sapiens), P04062 [N409S]; assay: Activation of intracellular glucocerebrosidase p.N370S mutant in gaucher patient fibroblast using 4-methylumbelliferyl beta-D-glucopyranoside as substrate assessed as concentration at which 50% of maximum increase in activity
T3 sequence (whole entry): T1 sequence (P04062 whole entry) with N409S

Homo sapiens [4] = species on record: Homo sapiens; assay: Activation of intracellular glucocerebrosidase p.L444P mutant in gaucher patient fibroblast using 4-methylumbelliferyl beta-D-glucopyranoside as substrate relative to control
[5] = molecular target: Lysosomal alpha-glucosidase (Homo sapiens) (UniProt P10253); assay: Inhibition of human lysosomal alpha-glucosidase using 4-methylumbelliferyl alpha-D-glucopyranoside as substrate at 200 uM by fluorimetric analysis
In short: (§1)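 Enzyme source was a lysosomal-enzyme-enriched ConA-bound human placental fraction, run in 100 mM citrate–phosphate pH 4.5 with 0.025% human serum albumin at 37 °C. Compound was tested at 200 μM in triplicate. An equal volume of 4-MU substrate was added: α-Glc 3.0 mM (α-glucosidase), α-Gal 1.0 mM (α-galactosidase), β-Gal 0.5 mM (β-galactosidase). Reactions were stopped with 4-fold excess 100 mM aminomethylpropanol and fluorescence read at 365/460 nm.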

[6] = molecular target: T4, Beta-galactosidase (Homo sapiens) (UniProt P16278); assay: Inhibition of human lysosomal beta-galactosidase using 4-methylumbelliferyl beta-Dgalactopyranoside as substrate at 200 uM by fluorimetric analysis; in short: as §1
T4 sequence (whole entry): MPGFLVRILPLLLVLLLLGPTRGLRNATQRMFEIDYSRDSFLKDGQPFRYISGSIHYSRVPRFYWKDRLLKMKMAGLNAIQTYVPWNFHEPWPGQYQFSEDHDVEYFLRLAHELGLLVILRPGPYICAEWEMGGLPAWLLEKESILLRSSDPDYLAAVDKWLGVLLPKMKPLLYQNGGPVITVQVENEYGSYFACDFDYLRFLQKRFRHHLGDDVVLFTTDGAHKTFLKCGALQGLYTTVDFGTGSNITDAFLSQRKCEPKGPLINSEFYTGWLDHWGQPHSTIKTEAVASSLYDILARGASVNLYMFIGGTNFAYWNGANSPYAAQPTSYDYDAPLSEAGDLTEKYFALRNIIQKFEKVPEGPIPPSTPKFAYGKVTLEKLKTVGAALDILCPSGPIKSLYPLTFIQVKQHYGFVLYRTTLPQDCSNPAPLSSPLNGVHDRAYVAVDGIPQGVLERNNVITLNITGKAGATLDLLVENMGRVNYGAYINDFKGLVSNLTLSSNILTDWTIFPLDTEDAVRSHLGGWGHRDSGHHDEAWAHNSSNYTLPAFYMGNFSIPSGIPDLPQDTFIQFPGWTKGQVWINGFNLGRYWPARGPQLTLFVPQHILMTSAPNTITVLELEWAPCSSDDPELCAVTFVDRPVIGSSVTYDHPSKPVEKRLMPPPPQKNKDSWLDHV

Homo sapiens [7] = species on record: Homo sapiens; assay: Activation of intracellular glucocerebrosidase p.L444P mutant in gaucher patient fibroblast using 4-methylumbelliferyl beta-D-glucopyranoside as substrate assessed as concentration at which 50% of maximum increase in activity
[8] = tested on: T3, Lysosomal acid glucosylceramidase (Homo sapiens), P04062 [N409S]; assay: Activation of intracellular glucocerebrosidase p.N370S mutant in gaucher patient fibroblast using 4-methylumbelliferyl beta-D-glucopyranoside as substrate relative to control
Homo sapiens [9] = species on record: Homo sapiens; assay: Inhibition of human lysosomal alpha-galactosidase using 4-methylumbelliferyl alpha-D-galactopyranoside as substrate at 200 uM by fluorimetric analysis; in short: as §1
[10] = molecular target: T1, Lysosomal acid glucosylceramidase; assay: Competitive inhibition of wild type human glucocerebrosidase using 2,4-dinitrophenyl beta-D-glucopyranoside as substrate after 3 mins by Dixon and Line-Weaver Burk plot analysis at pH 5
In short: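 Continuous UV assay with 4.0 nM GBA and 2,4-dinitrophenyl β-D-glucoside, started by adding enzyme. A400 was followed, linear over 3 min. Three substrate levels were run at about seven inhibitor levels (0.2–5 Ki), with nonlinear fit to a competitive model checked by Dixon and Lineweaver–Burk plots.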

Compound | pKi [1] | deltaTm [2] [K] | Activity [3] [nM] | fold change (FC) (Homo sapiens [4]) | inhibition [5] | inhibition [6] | Activity (Homo sapiens [7]) [nM] | fold change (FC) [8] | inhibition (Homo sapiens [9]) | pKi [10]
O[C@@H]1[C@@H](O)[C@@H](CCSCCc2ccccc2)NC[C@H]1O | 8.52 | 14 | 2.8 | 1.1 | inactive | inactive | 2.1 | 2.2 | inactive | 
O=C(NCCSCC[C@H]1NC[C@@H](O)[C@H](O)[C@H]1O)Nc1ccccc1 | 7.92 | 11 | 90 | 1.1 | inactive | inactive | 64 | 2.3 | inactive | 
O=C(CCCSCC[C@H]1NC[C@@H](O)[C@H](O)[C@H]1O)N1CCOCC1 |  | 7.6 | 4500 | 1.3 | inactive | inactive | 1500 | 3.2 | inactive | 6.35
CC[C@H]1NC[C@@H](O)[C@H](O)[C@H]1O |  | 4.4 |  | 1.2 | inactive | inactive | 7000 | 2.1 | inactive | 5.96
CCSCC[C@H]1NC[C@@H](O)[C@H](O)[C@H]1O |  | 7 | 600 | 1.3 | inactive | inactive | 300 | 2.5 | inactive | 6.74
CC(C)(C)SCC[C@H]1NC[C@@H](O)[C@H](O)[C@H]1O |  | 8.4 | 49 | 1.2 | inactive | inactive | 25 | 2.3 | inactive | 7.54
O[C@@H]1[C@@H](O)[C@@H](CCSC2CCCC2)NC[C@H]1O | 8.22 | 11 | 5.3 | 1.4 | inactive | inactive | 1.2 | 2.2 | inactive | 
CC(C)CCSCC[C@H]1NC[C@@H](O)[C@H](O)[C@H]1O | 8.36 | 14 | 1.2 | 1.2 | inactive | inactive | 0.3 | 2 | inactive | 
O[C@H]1[C@H](O)CNC[C@@H]1O |  | 3.6 | 24000 | 1.1 | inactive | inactive | 44600 | 1.5 | inactive | 
O[C@@H]1[C@@H](O)[C@@H](CCSC2CCCCC2)NC[C@H]1O | 8.40 | 13 | 1.3 | 1.3 | inactive | inactive | 0.6 | 2.2 | inactive | 
O=C(CSCC[C@H]1NC[C@@H](O)[C@H](O)[C@H]1O)NCc1ccccc1 |  | 11 | 190 | 1.3 | inactive | inactive | 63 | 2.5 | inactive | 7.52
O[C@@H]1[C@@H](O)[C@@H](CCSCc2ccccc2)NC[C@H]1O | 7.72 | 13 | 1.6 | 1.1 | inactive | inactive | 2.6 | 2.1 | inactive | 
C=C[C@H]1NC[C@@H](O)[C@H](O)[C@H]1O |  | 3.4 | 1800 | 1.3 | inactive | inactive | 1700 | 1.4 | inactive | 5.57
CCCCSCC[C@H]1NC[C@@H](O)[C@H](O)[C@H]1O | 7.74 | 11 | 18 | 1.3 | inactive | inactive | 12 | 2.4 | inactive | 
CCCC(=O)NCCSCC[C@H]1NC[C@@H](O)[C@H](O)[C@H]1O |  | 8.2 | 2700 | 1.3 | inactive | inactive | 2900 | 2.7 | inactive | 6.70
CC(C)SCC[C@H]1NC[C@@H](O)[C@H](O)[C@H]1O |  | 7.8 | 38 | 1.4 | inactive | inactive | 2.2 | 2.3 | inactive | 7.12
CCN(CC)C(=O)CCCSCC[C@H]1NC[C@@H](O)[C@H](O)[C@H]1O |  | 10 | 800 | 1.3 | inactive | inactive | 500 | 2.7 | inactive | 6.60
